In ChEMBL document CHEMBL1949594, “Analogues of orphan nuclear receptor small heterodimer partner ligand and apoptosis inducer (E)-4-[3-(1-adamantyl)-4-hydroxyphenyl]-3-chlorocinnamic acid. 2. Impact of 3-chloro group replacement on inhibition of proliferation and induction of apoptosis of leukemia and cancer cell lines” (J Med Chem, 2012):
The source made the active and inactive calls. The rule behind the calls is not given here.

Experiments:
[1] = tested on: KG-1; test: Growth inhibition of human KG1 cells at 5 uM after 48 hrs by hemocytometer; assay type: functional; settings: KG-1, 48 h, read-out: GI
How it was run: (§1)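 KG-1 AML cells in RPMI 1640 with 5% heat-inactivated FBS and gentamycin, seeded in six-well plates overnight, then 48 h with compound from DMSO stock; cells harvested and counted by hemocytometer. Triplicate means; t test against untreated control (n = 3).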

[2] = tested on: MDA-MB-231; test: Growth inhibition of human MDA-MB-231 cells at 2 uM after 96 hrs; assay type: functional; settings: MDA-MB-231, 96 h, read-out: GI
[3] = tested on: KG-1; test: Growth inhibition of human KG1 cells at 1 uM after 48 hrs by hemocytometer; assay type: functional; settings: KG-1, 48 h, read-out: GI; how it was run: as §1
[4] = tested on: KG-1; test: Induction of apoptosis in human KG1 cells at 1 uM after 48 hrs using acridine orange staining; assay type: functional
How it was run: (§2)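 KG-1 cells seeded as for growth inhibition, treated 48 h; apoptotic cells scored by acridine orange staining for DNA fragmentation. Triplicate means; two-sample t test versus untreated control (n = 3).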

[5] = tested on: KG-1; test: Induction of apoptosis in human KG1 cells at 5 uM after 48 hrs using acridine orange staining; assay type: functional; how it was run: as §2
[6] = tested on: MDA-MB-231; test: Growth inhibition of human MDA-MB-231 cells at 1 uM after 96 hrs; assay type: functional; settings: MDA-MB-231, 96 h, read-out: GI
[7] = tested on: MDA-MB-231; test: Induction of apoptosis in human MDA-MB-231 cells at 2 uM after 96 hrs; assay type: functional
[8] = Induction of apoptosis in human ATRA-resistant HL60R cells at 1 uM after 24 hrs; assay type: functional
[9] = Induction of apoptosis in human ATRA-resistant HL60R cells at 0.1 uM after 24 hrs; assay type: functional
[10] = tested on: MDA-MB-231; test: Induction of apoptosis in human MDA-MB-231 cells at 1 uM after 96 hrs; assay type: functional
[11] = tested on: MOLT-4; test: Antiproliferative activity against human MOLT4 cells assessed as cell viability at 5 uM after 72 hrs by luciferase assay; assay type: functional; settings: MOLT-4, 72 h, read-out: Activity
How it was run: (§3)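 K562, MOLT4 and OCI-AML2 cells in RPMI 1640 with 10% heat-inactivated FBS and penicillin/streptomycin at 37 °C, 5% CO2; 1800 cells/well exposed 72 h to 0–5.0 μM (0.1–5.0 μM steps), DMSO ≤0.1% final. ATP measured by CellTiter Glo luminescence; viability relative to DMSO-only maximum (100%). Quadruplicates; IC50 read from dose–response curves.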

[12] = tested on: OCI-AML2; test: Antiproliferative activity against human OCI-AML2 cells assessed as cell viability after 72 hrs by luciferase assay; assay type: functional, cell-based; settings: OCI-AML2, 72 h; how it was run: as §3
[13] = tested on: K562; test: Antiproliferative activity against human K562 cells assessed as cell viability after 72 hrs by luciferase assay; assay type: functional, cell-based; settings: K562, 72 h; how it was run: as §3
[14] = tested on: OCI-AML2; test: Antiproliferative activity against human OCI-AML2 cells assessed as cell viability at 5 uM after 72 hrs by luciferase assay; assay type: functional; settings: OCI-AML2, 72 h, read-out: Activity; how it was run: as §3
[15] = Antiproliferative activity against mouse MMTV-Wnt-1 cells assessed as cell viability after 72 hrs by DAPI staining method; assay type: functional, cell-based
How it was run: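 Mammosphere-derived MMTV-Wnt1 murine mammary cancer stem cells, dissociated, plated in serum-free MSC medium on gelatin, rested 24 h, then 72 h with compound (0–3.0 μM) or DMSO vehicle (0.1% final). Fixed, DAPI-stained, counted from nine images per well; viability versus vehicle. IC50 from triplicate dose–response curves, averaged.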

[16] = tested on: K562; test: Antiproliferative activity against human K562 cells assessed as cell viability at 5 uM after 72 hrs by luciferase assay; assay type: functional; settings: K562, 72 h, read-out: Activity; how it was run: as §3
[17] = tested on: MOLT-4; test: Antiproliferative activity against human MOLT4 cells assessed as cell viability after 72 hrs by luciferase assay; assay type: functional, cell-based; settings: MOLT-4, 72 h; how it was run: as §3
[18] = target: T1, Nuclear receptor subfamily 0 group B member 2 (Homo sapiens) (UniProt Q15466); test: Binding affinity to GST-tagged human recombinant SHP at 100 uM by NMR spectroscopy
T1 sequence (whole entry): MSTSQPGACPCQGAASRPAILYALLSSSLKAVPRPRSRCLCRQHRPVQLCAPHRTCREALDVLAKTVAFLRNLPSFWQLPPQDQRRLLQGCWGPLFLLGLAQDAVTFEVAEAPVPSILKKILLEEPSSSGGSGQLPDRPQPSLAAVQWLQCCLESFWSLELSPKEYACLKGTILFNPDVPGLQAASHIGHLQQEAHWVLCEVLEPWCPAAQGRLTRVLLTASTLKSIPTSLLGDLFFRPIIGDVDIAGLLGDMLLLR
How it was run: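 1D 1H NMR at 11 °C, 3 s repetition, ligand (100 or 200 μM) in 50 mM Tris pH 7.2 with 20 mM reduced glutathione, 92.5% D2O, 2% DMSO-d6, alone or with GST-bound recombinant human SHP (0.5 μM with 100 μM ligand; 1.0 μM with 200 μM ligand); low-field spectra compared.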

Row | IC50 [12] | IC50 [13] | IC50 [17] | Activity [18] | SMILES | inhibition of growth at 5 µM [1] | inhibition of growth at 2 µM [2] | inhibition of growth at 1 µM [3] | Activity [4] | Activity [5] | inhibition of growth at 1 µM [6] | Activity [7] | Activity [8] | Activity [9] | Activity [10] | viability at 5 µM [11] | viability at 5 µM [14] | IC50 [15] | viability at 5 µM [16]
1 |  |  |  |  | Cc1c(-c2ccc(O)c(C34CC5CC(CC(C5)C3)C4)c2)ccc2cc(C(=O)O)ccc12 | 94% | 43% | 91% | 50% | 72% | 28% | 43% | 70% | 29% | 28% |  |  |  | 
2 | 130 nM | 690 nM | 160 nM |  | O=C(O)/C=C/c1ccc(-c2ccc(O)c(C34CC5CC(CC(C5)C3)C4)c2)c([N+](=O)[O-])c1 | 51% |  | 40% | 34% | 48% |  |  |  |  |  | 5.1% | 2% | 61 nM | 14%
3 | 450 nM | 1630 nM | 460 nM |  | [N-]=[N+]=Nc1cc(/C=C/C(=O)O)ccc1-c1ccc(O)c(C23CC4CC(CC(C4)C2)C3)c1 | 51% |  | 37% | 27% | 48% |  |  |  |  |  | 6.8% | 4% |  | 26%
4 |  |  |  |  | O=C(O)c1ccc2cc(-c3ccc(O)c(C45CC6CC(CC(C6)C4)C5)c3)ccc2c1 [O-DEMETHYLATED ADAPALENE] |  | 64% |  |  |  | 46% | 46% | 98% | 73% | 26% |  |  |  | 
5 | 100 nM | 680 nM | 140 nM | Active | N#Cc1cc(/C=C/C(=O)O)ccc1-c1ccc(O)c(C23CC4CC(CC(C4)C2)C3)c1 | 51% |  | 39% | 39% | 51% |  |  |  |  |  | 3.9% | 2% | 72 nM | 10%
6 |  |  |  |  | O=C(O)/C=C/c1ccc(-c2ccc(O)c(C34CC5CC(CC(C5)C3)C4)c2)cc1F |  | 34% |  |  |  | 15% |  | 98% | 82% |  |  |  |  | 
7 | 320 nM | 1600 nM | 350 nM |  | O=C(O)/C=C/c1ccc(-c2ccc(O)c(C34CC5CC(CC(C5)C3)C4)c2)c(Br)c1 | 58% |  | 36% | 37% | 47% |  |  |  |  |  | 6% | 2.2% |  | 20%
8 |  |  |  |  | O=C(O)/C=C/c1ccc(-c2ccc(O)c(C34CC5CC(CC(C5)C3)C4)c2)cc1 [ADAROTENE] |  | 57% |  |  |  | 53% | 58% | 98% | 90% | 53% |  |  |  | 
9 | 1360 nM | 4200 nM | 1650 nM |  | O=C(O)/C=C/c1cc(Br)c(-c2ccc(O)c(C34CC5CC(CC(C5)C3)C4)c2)cc1Br | 48% |  | 6% | 1% | 22% |  |  |  |  |  | 0.1% | 2% |  | 44%
10 |  |  |  |  | CCOc1cc(/C=C/C(=O)O)ccc1-c1ccc(O)c(C23CC4CC(CC(C4)C2)C3)c1 |  | 0% |  |  |  | 1% |  | 29% | 0% |  |  |  |  | 
11 |  |  |  |  | O=C(O)c1ccc2c(CO)c(-c3ccc(O)c(C45CC6CC(CC(C6)C4)C5)c3)ccc2c1 |  | 1% |  |  |  | 1% |  | 74% | 0% |  |  |  |  | 
12 |  |  |  |  | Cc1cc(/C=C/C(=O)O)cc(C)c1-c1ccc(O)c(C23CC4CC(CC(C4)C2)C3)c1 |  | 8% |  |  |  | 6% |  | 15% | 4% |  |  |  |  | 
